ChEMBL document CHEMBL1681713, “Lead detoxification activities and ADMET hepatotoxicities of a class of novel 5-(1-carbonyl-L-amino-acid)-2,2-dimethyl-[1,3]dithiolane-4-carboxylic acids” (Bioorg Med Chem Lett, 2011)

Experiments:
Brain [1] = assay: Toxicity in mouse assessed as effect on iron level in brain per gram of organ at 0.4 mmol/kg, ip qd for 5 days; assay type: organism-based; conditions: in vivo, 120 h
Femur [2] = assay: Detoxification activity against lead-induced toxicity in mouse assessed as reduction lead level in femurs per gram of organ at 0.4 mmol/kg, ip qd for 5 days measured 24 hrs last post dose by synchrotron X-ray fluorescence analysis; assay type: functional
Outline: (§1)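 Lead-loaded mice were given normal saline vehicle (negative control) or test agent at 0.2, 0.4 or 0.6 mmol/kg. Lead was measured in liver, kidney, left femur and brain and reported as mean ± SD µg Pb/g organ against the NS group.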

Kidney [3] = assay: Detoxification activity against lead-induced toxicity in mouse assessed as reduction lead level in kidney per gram of organ at 0.4 mmol/kg, ip qd for 5 days measured 24 hrs last post dose by synchrotron X-ray fluorescence analysis; assay type: functional; outline: as §1
[4] = Apparent permeability from basolateral to apical side of human Caco2 cells at 4 mM up to 120 mins by HPLC analysis; assay type: ADME, cell-based; conditions: Caco-2
Outline: (§2)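 Permeability measured across Caco-2 cell monolayers.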

Brain [5] = assay: Toxicity in mouse assessed as effect on zinc level in brain per gram of organ at 0.4 mmol/kg, ip qd for 5 days; assay type: organism-based; conditions: in vivo, 120 h
Brain [6] = assay: Toxicity in mouse assessed as effect on manganese level in brain per gram of organ at 0.4 mmol/kg, ip qd for 5 days; assay type: organism-based; conditions: in vivo, 120 h
Mus musculus = assay: Toxicity in mouse assessed as change in bodyweight at 0.4 mmol/kg, ip qd for 5 days; assay type: organism-based; conditions: in vivo, 120 h
Outline: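 Lead-loaded mice were given normal saline vehicle or test agent at 0.4 mmol/kg. Body weights were recorded and compared with the NS group to assess growth.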

Kidney [7] = assay: Toxicity in mouse assessed as effect on manganese level in kidney per gram of organ at 0.4 mmol/kg, ip qd for 5 days; assay type: organism-based; conditions: in vivo, 120 h
Liver [8] = assay: Toxicity in mouse assessed as effect on manganese level in liver per gram of organ at 0.4 mmol/kg, ip qd for 5 days; assay type: organism-based; conditions: in vivo, 120 h
Liver [9] = assay: Toxicity in mouse assessed as effect on zinc level in liver per gram of organ at 0.4 mmol/kg, ip qd for 5 days; assay type: organism-based; conditions: in vivo, 120 h
[10] = Apparent permeability from apical to basolateral side of human Caco2 cells at 4 mM up to 120 mins by HPLC analysis; assay type: ADME, cell-based; conditions: Caco-2; outline: as §2
[11] = Detoxification activity against lead-induced toxicity in mouse assessed as reduction lead level in urine at 0.4 mmol/kg, ip qd for 5 days measured 24 hrs last post dose by synchrotron X-ray fluorescence analysis; assay type: functional
Outline: (§3)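 Lead-loaded mice were given normal saline vehicle, DL-penicillamine or NaDMS (positive controls), or test agent, each at 0.4 mmol/kg; n = 12 per group. Lead was measured in feces and urine and reported as mean ± SD µg Pb/g excrement against the NS group.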

Caco-2 = assay: Efflux ratio of permeability […] in human Caco2 cells at 4 mM up to 120 mins by HPLC analysis; assay type: ADME, cell-based; conditions: caco-2, 2 h, 4000 µM; outline: as §2
Brain [12] = assay: Detoxification activity against lead-induced toxicity in mouse assessed as reduction lead level in brain per gram of organ at 0.4 mmol/kg, ip qd for 5 days measured 24 hrs last post dose by synchrotron X-ray fluorescence analysis; assay type: functional; outline: as §1
Kidney [13] = assay: Toxicity in mouse assessed as effect on copper level in kidney per gram of organ at 0.4 mmol/kg, ip qd for 5 days; assay type: organism-based; conditions: in vivo, 120 h
Liver [14] = assay: Toxicity in mouse assessed as effect on calcium level in liver per gram of organ at 0.4 mmol/kg, ip qd for 5 days; assay type: organism-based; conditions: in vivo, 120 h
Kidney [15] = assay: Toxicity in mouse assessed as effect on calcium level in kidney per gram of organ at 0.4 mmol/kg, ip qd for 5 days; assay type: organism-based; conditions: in vivo, 120 h
Brain [16] = assay: Toxicity in mouse assessed as effect on calcium level in brain per gram of organ at 0.4 mmol/kg, ip qd for 5 days; assay type: organism-based; conditions: in vivo, 120 h
Liver [17] = assay: Toxicity in mouse assessed as effect on iron level in liver per gram of organ at 0.4 mmol/kg, ip qd for 5 days; assay type: organism-based; conditions: in vivo, 120 h
Kidney [18] = assay: Toxicity in mouse assessed as effect on zinc level in kidney per gram of organ at 0.4 mmol/kg, ip qd for 5 days; assay type: organism-based; conditions: in vivo, 120 h
[19] = Detoxification activity against lead-induced toxicity in mouse assessed as reduction lead level in feces at 0.4 mmol/kg, ip qd for 5 days measured 24 hrs last post dose by synchrotron X-ray fluorescence analysis; assay type: functional; outline: as §3
Liver [20] = assay: Detoxification activity against lead-induced toxicity in mouse assessed as reduction lead level in liver per gram of organ at 0.4 mmol/kg, ip qd for 5 days measured 24 hrs last post dose by synchrotron X-ray fluorescence analysis; assay type: functional; outline: as §1
Brain [21] = assay: Toxicity in mouse assessed as effect on copper level in brain per gram of organ at 0.4 mmol/kg, ip qd for 5 days; assay type: organism-based; conditions: in vivo, 120 h
Kidney [22] = assay: Toxicity in mouse assessed as effect on iron level in kidney per gram of organ at 0.4 mmol/kg, ip qd for 5 days; assay type: organism-based; conditions: in vivo, 120 h
Liver [23] = assay: Toxicity in mouse assessed as effect on copper level in liver per gram of organ at 0.4 mmol/kg, ip qd for 5 days; assay type: organism-based; conditions: in vivo, 120 h
Liver [24] = assay: Detoxification activity against lead-induced toxicity in mouse assessed as reduction lead level in liver per gram of organ at 0.2 mmol/kg, ip qd for 5 days measured 24 hrs last post dose by synchrotron X-ray fluorescence analysis; assay type: functional; outline: as §1
Kidney [25] = assay: Detoxification activity against lead-induced toxicity in mouse assessed as reduction lead level in kidney per gram of organ at 0.6 mmol/kg, ip qd for 5 days measured 24 hrs last post dose by synchrotron X-ray fluorescence analysis; assay type: functional; outline: as §1
Femur [26] = assay: Detoxification activity against lead-induced toxicity in mouse assessed as reduction lead level in femurs per gram of organ at 0.2 mmol/kg, ip qd for 5 days measured 24 hrs last post dose by synchrotron X-ray fluorescence analysis; assay type: functional; outline: as §1
Liver [27] = assay: Detoxification activity against lead-induced toxicity in mouse assessed as reduction lead level in liver per gram of organ at 0.6 mmol/kg, ip qd for 5 days measured 24 hrs last post dose by synchrotron X-ray fluorescence analysis; assay type: functional; outline: as §1
Femur [28] = assay: Detoxification activity against lead-induced toxicity in mouse assessed as reduction lead level in femurs per gram of organ at 0.6 mmol/kg, ip qd for 5 days measured 24 hrs last post dose by synchrotron X-ray fluorescence analysis; assay type: functional; outline: as §1
Brain [29] = assay: Detoxification activity against lead-induced toxicity in mouse assessed as reduction lead level in brain per gram of organ at 0.2 mmol/kg, ip qd for 5 days measured 24 hrs last post dose by synchrotron X-ray fluorescence analysis; assay type: functional; outline: as §1
Brain [30] = assay: Detoxification activity against lead-induced toxicity in mouse assessed as reduction lead level in brain per gram of organ at 0.6 mmol/kg, ip qd for 5 days measured 24 hrs last post dose by synchrotron X-ray fluorescence analysis; assay type: functional; outline: as §1
Kidney [31] = assay: Detoxification activity against lead-induced toxicity in mouse assessed as reduction lead level in kidney per gram of organ at 0.2 mmol/kg, ip qd for 5 days measured 24 hrs last post dose by synchrotron X-ray fluorescence analysis; assay type: functional; outline: as §1

Row | SMILES | Activity (Brain [1]) [µg/g] | Activity (Femur [2]) [µg/g] | Activity (Kidney [3]) [µg/g] | Activity (Brain [5]) [µg/g] | Activity (Brain [6]) [µg/g] | Activity (Mus musculus) [g] | Activity (Kidney [7]) [µg/g] | Activity (Liver [8]) [µg/g] | Activity (Liver [9]) [µg/g] | Activity [11] [µg/g] | Activity (Brain [12]) [µg/g] | Activity (Kidney [13]) [µg/g] | Activity (Liver [14]) [µg/g] | Activity (Kidney [15]) [µg/g] | Activity (Brain [16]) [µg/g] | Activity (Liver [17]) [µg/g] | Activity (Kidney [18]) [µg/g] | Activity [19] [µg/g] | Activity (Liver [20]) [µg/g] | Activity (Brain [21]) [µg/g] | also measured
1 | CC1(C)SC(C(=O)O)C(C(=O)N[C@@H](CC(N)=O)C(=O)O)S1 (stereo not given in full) | 57.5 | 16.62 | 7.06 | 34.95 | 0.69 | 31.3 | 1.42 | 1.38 | 37.92 | 2.12 | 0.58 | 3.72 | 60.41 | 76.36 | 71.3 | 153.07 | 28.13 | 4.71 | 3.99 | 2.58 | Papp B→A at 2 h, 4000 µM [4]: 5.15 ×10⁻⁶ cm/s; Papp A→B at 2 h, 4000 µM [10]: 16.6 ×10⁻⁶ cm/s; Ratio (Caco-2): 3.23; Activity (Kidney [22]): 94.84 µg/g; Activity (Liver [23]): 3.74 µg/g
2 | CC1(C)SC(C(=O)O)C(C(=O)N[C@@H](CC(=O)O)C(=O)O)S1 (stereo not given in full) | 56.37 | 11.1 | 7.09 | 34.8 | 0.78 | 31.1 | 1.32 | 1.35 | 37.69 | 2.83 | 1.22 | 3.53 | 59.89 | 76.47 | 68.28 | 154.86 | 27.89 | 4.8 | 3.82 | 2.4 | Activity (Liver [24]): 5.81 µg/g; Activity (Kidney [25]): 5.9 µg/g; Activity (Femur [26]): 17.21 µg/g; Activity (Liver [27]): 2.77 µg/g; Activity (Femur [28]): 9.64 µg/g; Activity (Brain [29]): 1.69 µg/g; Activity (Brain [30]): 0.84 µg/g; Activity (Kidney [31]): 7.68 µg/g; Activity (Kidney [22]): 93.98 µg/g; Activity (Liver [23]): 3.61 µg/g
